Compounds with a hit are over-represented: about 5.7% of the library has one in this group of screens.
CSC inhib – cancer stem cell inhibition; cancer stem cell-like cells viability, luminescence; inhibition, % at 7.5 µM; 300,000 compounds, 1.1% hits; AID 2717; in the data active means inhibition above about 75%; inconclusive means no clear call, values can overlap the other calls; tested in HMLE shEcad cells
Mdm2-MdmX inh – inhibitors of human Mdm2/MdmX interaction. SaOS-2 split-luciferase Mdm2/MdmX complementation, luminescence. inhibition, % at 8 µM. 330,000 compounds, 3% hits. AID 485346;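 active means inhibition of at least 50% at 8 µM in the primary screen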
Target sequence (O15151 whole entry, looked up): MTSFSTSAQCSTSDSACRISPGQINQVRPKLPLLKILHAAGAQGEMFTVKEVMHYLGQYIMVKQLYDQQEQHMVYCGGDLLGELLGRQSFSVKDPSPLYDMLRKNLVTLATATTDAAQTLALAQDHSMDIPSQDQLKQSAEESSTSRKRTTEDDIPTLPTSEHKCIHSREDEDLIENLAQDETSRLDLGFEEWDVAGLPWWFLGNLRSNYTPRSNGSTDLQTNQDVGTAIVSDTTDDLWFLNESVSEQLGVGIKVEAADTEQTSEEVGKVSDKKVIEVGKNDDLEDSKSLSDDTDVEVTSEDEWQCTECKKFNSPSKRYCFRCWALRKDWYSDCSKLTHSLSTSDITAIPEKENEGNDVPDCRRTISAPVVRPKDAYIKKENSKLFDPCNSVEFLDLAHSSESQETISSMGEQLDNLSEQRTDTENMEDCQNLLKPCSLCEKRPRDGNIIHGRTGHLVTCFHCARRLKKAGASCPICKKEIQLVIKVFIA
Target sequence (Q00987 whole entry, looked up): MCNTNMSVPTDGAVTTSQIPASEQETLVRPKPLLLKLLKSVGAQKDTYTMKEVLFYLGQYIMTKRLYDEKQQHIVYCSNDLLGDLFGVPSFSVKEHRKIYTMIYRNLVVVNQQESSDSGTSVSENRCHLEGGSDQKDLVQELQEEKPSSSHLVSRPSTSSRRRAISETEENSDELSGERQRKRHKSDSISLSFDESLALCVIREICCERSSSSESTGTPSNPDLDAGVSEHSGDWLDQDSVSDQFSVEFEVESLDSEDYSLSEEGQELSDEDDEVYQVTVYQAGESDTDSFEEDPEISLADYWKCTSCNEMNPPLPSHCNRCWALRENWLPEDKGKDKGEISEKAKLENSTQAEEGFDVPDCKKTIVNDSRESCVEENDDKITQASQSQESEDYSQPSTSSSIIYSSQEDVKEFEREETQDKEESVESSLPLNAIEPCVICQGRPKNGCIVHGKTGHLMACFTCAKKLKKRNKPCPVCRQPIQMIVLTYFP
Beta cell apopt – blocks beta cell apoptosis; INS-1E cytokine-induced death, ATP luminescence, 48 h; percent of positive-control rescue, neutral wells zero; protection from apoptosis, % (concentration not given with the values); 300,000 compounds, 0.8% hits; AID 435005;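 active means Every replicate reaches about 75%, or at least half do and their mean reaches it too, limit read from the data; inconclusive means At least half of replicates reach the limit but their mean does not; inactive means Under half of replicates reach the limit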;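 further: 0% = cytokine-treated negative control wells and 100% = positive control rescue; higher means more ATP so stronger rescue from cytokine killing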
Calb FLC – affects C. albicans growth with fluconazole; C. albicans CaCi-2 (fluconazole-resistant clinical isolate) + fluconazole, Alamar Blue growth, 48 h; growth inhibition, % (no concentration beside the values); 300,000 compounds, 0.57% hits; AID 1979;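 active means growth inhibition above about 58% in most replicates, limit read from the data, passing the limit was not always enough; inconclusive means exactly half the replicates above a set limit; inactive means most replicates below a set limit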;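 further: all wells also contain fluconazole at 8 µg/ml as a sub-toxic cotreatment; 0% = median of DMSO wells and 100% = median of geldanamycin control wells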
SKKanGAS inh – inhibitors of SKKanGAS S. pyogenes growth in kanamycin (SK-promoter or general growth effect); 300,000 compounds, 1.3% hits; inhibition, % at 7.5 µM; BacTiter-Glo, 6 h; AID 1662;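 active means mean replicate score, as percent of positive control median, at least 50; inconclusive means mean below 50 but one replicate at or above 50; inactive means mean and every replicate below 50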;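 further: strain carries kanamycin resistance gene driven by streptokinase promoter and grows in 40 µg/ml kanamycin; loss of luminescence reflects streptokinase promoter inhibition or plain growth inhibition; 0% = median of DMSO wells and 100% = positive control at its reference dose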
T cruzi repl – blocks replication of Trypanosoma cruzi | T. cruzi beta-gal in NIH3T3, luminescence, 90 h | inhibition, % (concentration not given with the values) | 300,000 compounds, 1.4% hits;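 active means mean inhibition across valid replicates above about 55%, limit read from the data; inconclusive means mean below that limit but half or more replicates reach it; inactive means mean below it, under half of replicates reach it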;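 further: signal also drops with host cell toxicity which is not excluded here; 0% = plate median of DMSO wells and 100% = zero luminescence signal; higher percent means less beta-gal luminescence so fewer parasites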
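Test system: β-gal T. cruzi (Tulahuen C4) inside NIH/3T3 cells / Quantity: 5,000 cells/well / Measured by: luminescence from GalScreen with 0.05% NP40, read after 60 min / Medium: DMEM plus 2% FBS / Measure: parasite load inhibition, % / Reagent: Tulahuen C4 trypomastigotes, 5000/well / Schedule: co-culture of at least 90 h after 3 h attachment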
An asterisk follows results filed as active; ? = inconclusive; / = no result given.

SMILES	CSC inhib	Mdm2-MdmX inh	Beta cell apopt	Calb FLC	SKKanGAS inh	T cruzi repl
Cc1cc(NS(=O)(=O)c2ccc(NC(=O)COc3ccc(C#N)cc3)cc2)nc(C)n1	-15.3	-6.5	-4.0	/	/	/
COc1c(O)ccc(/C=C(\C#N)c2nc3ccccc3[nH]2)c1[N+](=O)[O-]	5.3	9.3	0.6	-0.2	54.6*	-13.5
CCCOc1ccc(-c2c(C(=O)N/N=C/C3CCCCC3)nnn2-c2nonc2N)cc1	-6.7	9.8	-14.6	5.7	3.2	14.3
O=C(Nc1nnc(C2=COCCO2)o1)c1cccc(F)c1	23.4	7.9	5.9	/	63.0*	-0.4
Oc1ccc(-c2csc(Nc3ncccn3)n2)c(O)c1	-2.4	-55.6	/	20.6	-16.3	27.3
CCOc1ccc(N2CC(C(=O)Nc3cc(S(=O)(=O)N4CCCCC4)ccc3C)CC2=O)cc1 (stereo not given)	-17.7	12.5	3.3	/	/	/
Cc1cc2nc(-c3ccc[nH]c3=O)[nH]c2cc1C	63.6	-4.4	78.0*	37.9	35.2	1.6
Nc1nc(N)nc(-c2ccccc2O)n1	-14.5	17.3	-30.2	1.4	7.3	-11.1
CC(NC(=O)C12CC3CC(CC(C3)C1)C2)C(=O)NN=Cc1ccc([N+](=O)[O-])o1 (stereo not given)	10.3	39.8	-4.4	/	/	/
CC(c1nnnn1C(C)(C)C)N(Cc1cccnc1)Cc1ccccc1Cl (stereo not given)	-4.1	6.1	7.3	-0.5	-0.5	65.9*
Cc1c(CCOC(=O)c2cc([N+](=O)[O-])cc([N+](=O)[O-])c2)sc[n+]1CC(=O)c1ccccc1	-19.7	22.5	7.0	-36.8	-2.0	69.4*
O=C(CNc1ccccc1)N/N=C/c1ccc([N+](=O)[O-])o1	6.5	3.5	13.5	17.5	3.9	63.8*
CCOc1ccc(-n2c(C)cc(/C=N/N(C)C)c2C)cc1	-2.7	24.9	2.4	-27.2	20.4	56.1*
Clc1ccc(C[n+]2cc(-c3ccccc3)n3c2CCC3)cc1Cl	-4.2	4.7	16.8	-37.9	-5.6	59.4*
CNC(=O)N1CCC(C(=O)c2c(C)c(C)c(C)c(C)c2C)CC1	1.0	-18.3	-8.9	3.0	-6.2	0.4
CC(C)CC(NC(=O)C(NC(=O)C(Cc1ccc(OCc2ccccc2)cc1)NC(=O)OC(C)(C)C)C(C)C)C(N)=O (stereo not given)	137.7*	3.0	-0.8	-2.5	1.2	-10.8
Cc1[nH]n(-c2ncc(-c3ccccc3)s2)c(=O)c1C(c1ccc(Br)cc1)C(C#N)C#N (stereo not given)	/	6.3	-1.7	-3.2	86.1*	-13.9
OC[C@@H]1[C@@H](c2ccc(F)cc2)C(c2ccccc2)=NN1c1ccccc1	/	13.7	/	/	/	/
O=C(NC(=S)NNC(=O)c1cccs1)c1ccco1	12.1	13.6	-0.9	-2.7	61.2*	-22.3
CCOCCCNCc1ccc(OCCC(C)C)c(OC)c1	9.1	-2.1	-0.3	-2.2	-2.7	63.1*
C/C(=N\NC(=O)c1nnn(-c2nonc2N)c1CSc1ccccc1)c1ccco1	-2.0	23.5	2.2	2.2	-2.4	10.5
O=C(O)c1cccc(S(=O)(=O)Nc2ccccc2C(=O)NCCc2ccccc2)c1	-12.1	-8.8	-8.3	-2.3	7.4	-9.2
COc1cccc(NC(=O)CN(C)CC(=O)Nc2ccc3c(c2)OCO3)c1	-4.8	19.3	-2.3	/	/	/
CCCn1cc(CN2CCC(n3nccc3NC(=O)C(OC)c3ccccc3)CC2)c(C)n1 (stereo not given)	-3.9	12.6	-3.7	1.3	-5.0	10.0
O=C1CC(c2ccccc2)CC(=NCCO)/C1=C(\O)CCCN1C(=O)c2ccccc2C1=O (stereo not given)	2.0	4.8	6.9	64.1*	-1.6	9.6
SMILES	CSC inhib	Mdm2-MdmX inh	Beta cell apopt	Calb FLC	SKKanGAS inh	T cruzi repl
CCN1CCN(c2ccc(S(=O)(=O)N3CCOCC3)cc2NC(=O)CCSC)CC1	/	-18.1	-1.1	/	/	/
C=CCC[C@@H](Cc1ccc(F)cc1)C(=O)OC[C@H](Cc1c[nH]c2ccccc12)NC(=O)[C@@H](CC=C)CC(=O)N[C@H](CO)Cc1ccccc1	4.8	43.7	-1.9	/	/	/
CCCC(=O)Nc1ccc(C(=O)NNC(=S)NC(=O)c2cccs2)cc1	19.9	15.2	/	-6.0	33.4	7.2
CO[C@H]1C=CO[C@@]2(C)Oc3c(C)c(O)c4c(O)c(c5c(nc6cc(C)ccn65)c4c3C2=O)NC(=O)C(C)=CC=C[C@H](C)[C@H](O)[C@@H](C)[C@@H](O)[C@@H](C)[C@H](OC(C)=O)[C@@H]1C	/	29.3	/	/	104.7*	-0.9
COC(=O)C1CCN(Cc2ccc(OCCCN3CCN(c4ccc([N+](=O)[O-])cc4)CC3)cc2)CC1	26.2	33.9	3.6	77.5	-2.0	60.9*
CO[C@H]1C=CO[C@@]2(C)Oc3c(C)c(O)c4c(O)c(c5c(c4c3C2=O)NC2(CCN(CC(C)C)CC2)N=5)=NC(=O)C(C)=CC=C[C@H](C)[C@H](O)[C@@H](C)[C@@H](O)[C@@H](C)[C@H](OC(C)=O)[C@@H]1C	10.1	/	3.8	/	106.4*	21.6
COc1ccc(C(=O)Nc2nccs2)cc1[N+](=O)[O-]	-5.3	-2.9	-12.2	-19.8	-12.5	-4.9
CCOc1ccccc1-c1nc(-c2ccc(NC(=O)Cc3ccccc3OC)cc2)no1	/	5.6	4.8	10.8	5.7	56.3*
CCC(C)NC(=O)C1CCC(=O)N1CCc1ccccc1 (stereo not given)	-2.4	12.6	0.4	-2.7	-0.7	-7.0
CC(C)(C)N/N=C1\CC(c2ccccc2)Oc2ccccc21 (stereo not given)	/	11.1	4.2	20.3	72.7*	11.5
CC(=O)c1c(C)[nH]c(C(=O)Nc2cc(S(=O)(=O)N3CCCCC3)ccc2C)c1C	/	21.5	-5.1	/	/	/
CCCCCCOC(=O)C(C#N)c1nc2ccccc2nc1N1CCN(C)CC1 (stereo not given)	6.2	32.6	46.0	11.3	13.2	67.7*
OCCN1CCN(C(=S)NC2CCCC2)CC1	-15.5	11.4	-6.1	88.3*	-7.0	-4.3
COc1ccccc1NS(=O)(=O)c1cc(NC(=O)Nc2ccc(Cl)cc2Cl)ccc1N1CCCCC1	37.5	42.0	39.8	-6.3	-1.8	59.4*
COc1ccc(-c2sc3ccccc3c2/C=C/c2ccncc2)cc1	102.5*	4.0	-8.4	/	/	/
CN(Cc1cccc(Cl)c1Cl)CC(O)COc1ccccc1 (stereo not given)	-1.6	-6.2	-6.7	-1.2	19.9	15.3
CC(=O)NC(=S)Nc1ccc(S(=O)(=O)N(C)Cc2ccccc2)cc1	6.2	5.9	2.3	0.1	5.1	68.3*
COc1ccc(C(=O)Nc2nc3c(s2)Cc2cc(OC)ccc2-3)cc1	4.3	-13.0	11.2	-2.7	1.5	-4.3
O=C(NC1CCSC1=O)c1ccc(Cl)cc1 (stereo not given)	-7.7	8.6	-3.5	8.3	3.8	-1.2
CC(C)C[C@H](NC(=O)c1[nH]cnc1C(=O)N[C@@H](C)C(=O)OCc1ccccc1)C(=O)OCc1ccccc1	/	23.0	-1.0	/	/	/
Fc1ccc(COc2ccc(Br)cc2CNCc2ccncc2)cc1	/	0.5	-0.2	17.8	-3.6	70.9*
FC(F)(F)c1ccccc1NC(=S)N1CCN(Cc2ccc3c(c2)OCO3)CC1	/	-2.8	82.0*	7.6	-0.3	-0.5
Oc1ccc2ccccc2c1N=Nc1ccccc1F	38.7	-8.7	-0.1	1.5	18.6	-3.2
